Screening results (PubChem BioAssay)
An excerpt weighted towards active compounds, which were near 1.9% of everything screened.
RanGTP-Imp inh: disruptors of Ran-importin-beta complex formation – biochemical, FRET, CFP-Ran, YFP-importin-beta, homogeneous, primary screen | inhibition, % (concentration not given with the values) | actives 1.1% (n = 300,000) | cell-free CFP-Ran/YFP-importin-beta FRET ratio;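 active = more than half of the replicate wells show a fall in the fluorescence ratio signal beyond about 16%, limit read from the data, passing the limit was not always enough; inconclusive = exactly half of the replicate wells pass the set limit; inactive = fewer than half of replicates pass the limit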;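 also: 0% = DMSO wells and 100% = Ran loaded with GDP instead of GTP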
HDAC3 inhib: human HDAC3 inhibition; O15379; recombinant HDAC3, fluorogenic peptide/trypsin coupled, fluorescence; inhibition, % at 8.3 µM; actives 0.15% (n = 320,000); AID 2718; in the data active = inhibition above about 26%, passing the limit was not always enough; inconclusive = no clear call, values can overlap the other calls
LANA-H2A inh: blocks KSHV LANA binding to histone H2A/H2B; Q9QR71; cell-free LANA-H2A/H2B peptide, fluorescence polarization; inhibition, % (test concentration not listed); actives 0.6% (n = 320,000); AID 2629; in the data active = inhibition mostly above about 10%, no sharp cut-off; inactive = mostly below about 6.7%
Runt-SMMHC FRET: blocks binding of human RUNX1 Runt domain to CBFb-SMMHC. Q01196+Q13951. Cerulean-Runt/Venus-CBFb-SMMHC FRET ratio 530/480, 1 h. inhibition, % at 20 µM. actives 0.74% (n = 220,000). AID 1434;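 active = mean inhibition across duplicate retests at 20 µM reaching about 50%, limit read from the data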;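 also: 0% = DMSO wells and 100% = wells with excess untagged CBFb-SMMHC; inhibitors lower the FRET ratio by blocking Runt binding to CBFb-SMMHC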
CaV13 ICDI inh: Primary screen for inhibitors of IQ motif and Ca2+-dependent inactivation inhibitor domain binding in CACNA1D, Förster resonance energy transfer in living cells, …. HEK cells, CFP/YFP FRET ICDI-IQ, plate reader, 10 min; percent FRET-ratio fall versus neutral wells. inhibition, % at 12.3 µM. actives 0.098% (n = 340,000). AID 743397;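 active = mean replicate inhibition of at least 30% and at least 1% of replicates passing that level; inconclusive = only one of the two criteria is met; inactive = neither criterion is met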;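 also: 0% = median of the neutral control wells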
Runt-CBFb FRET: Runt domain-CBFb interaction inhibition | Q01196+Q13951 | Cerulean-Runt/Venus-CBFb FRET ratio 530/480, 1 h | inhibition, % at 20 µM | actives 0.46% (n = 220,000) | AID 1496;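 active = inhibition over about 50% at 20 µM in the single-dose screen, limit read from the data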;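 also: 0% = DMSO wells and 100% = excess unlabeled CBFb competitor control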
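test system = Cerulean-tagged RUNX1 Runt domain (FRET donor) fusion protein | reagent = Venus-CBFb binding partner, 100 nM | incubation = protein complex preformed 1 h, compound exposure 1 h, room temperature, dark | detection = FRET fluorescence | read-out basis = loss of energy transfer signal | controls = 5 µM unlabeled CBFb as full-inhibition high control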
RUNX1 CBFb TR: disrupts human RUNX1 Runt domain binding to CBFb; AID 1502; shares compounds with Runt-CBFb FRET; TR-FRET RUNX1 Runt domain-CBFb binding; actives 20% (n = 480); inhibition, % at 20 µM; in the data active = inhibition above about 40%
* marks the source's active call; other numbers are inactive results.

Results for N#C/C(=C/c1ccc(-c2ccc(S(=O)(=O)N3CCOCC3)cc2)o1)C(=O)NC1CC1 ?
CaV13 ICDI inh: -8

What do the screens show for `O=C(OCCN1C(=O)c2cccc3c(N4CCOCC4)ccc(c23)C1=O)c1cc(Cl)cc(Cl)c1`?
Runt-SMMHC FRET: 1; Runt-CBFb FRET: -217

What do the screens show for `COc1ccc(N/C=C2/Sc3ccccc3NC2=O)cc1`?
RanGTP-Imp inh: 1; HDAC3 inhib: 4; LANA-H2A inh: -9; Runt-SMMHC FRET: 54*; CaV13 ICDI inh: -3; Runt-CBFb FRET: 61*; RUNX1 CBFb TR: 14

How did COc1ccc(S(=O)(=O)N2CCCCC2)cc1NC(=O)Cc1cccs1 do in these assays?
HDAC3 inhib: -7; LANA-H2A inh: -3; CaV13 ICDI inh: -6

Results for CCOC(=O)N1CCN(C(=O)CC(C)S(=O)(=O)c2cc3c(cc2C)NC(=O)CO3)CC1 (stereo not given) ?
RanGTP-Imp inh: -6; HDAC3 inhib: -1; LANA-H2A inh: 3; CaV13 ICDI inh: -4

Results for COCCN(C(=O)CNC(=O)c1ccco1)C(C(=O)NC1CCCC1)c1ccc(OC)cc1 (stereo not given) ?
RanGTP-Imp inh: -3; HDAC3 inhib: -2; LANA-H2A inh: 1; CaV13 ICDI inh: -3

How did O=C(NNc1c2ccccc2nc2ccccc12)c1ccc(O)cc1 do in these assays?
RanGTP-Imp inh: 36*; HDAC3 inhib: inconclusive; LANA-H2A inh: 2; Runt-SMMHC FRET: 58*; CaV13 ICDI inh: 44*; Runt-CBFb FRET: 52*; RUNX1 CBFb TR: -45

What do the screens show for `COC(CNC(=O)c1ccc2nc(-c3ccccc3)c(-c3ccccc3)nc2c1)OC`?
RanGTP-Imp inh: -2; HDAC3 inhib: -1; LANA-H2A inh: -1; Runt-SMMHC FRET: -6; CaV13 ICDI inh: -4; Runt-CBFb FRET: -2

What do the screens show for `Cc1nc2ccccc2c(=O)n1/N=C/c1ccc([N+](=O)[O-])o1`?
RanGTP-Imp inh: 1; HDAC3 inhib: -1; LANA-H2A inh: -1; Runt-SMMHC FRET: 86; Runt-CBFb FRET: 57*; RUNX1 CBFb TR: 3

Results for Cc1ccc2nc3c(cc(C(=O)NCCCn4ccnc4)n3C)c(=O)n2c1 ?
RanGTP-Imp inh: -3; HDAC3 inhib: -122; LANA-H2A inh: 8; Runt-SMMHC FRET: 77*; CaV13 ICDI inh: -5; Runt-CBFb FRET: 54*; RUNX1 CBFb TR: -23

Results for Cc1ccc(CNC(=O)CCn2ccc3cc(S(=O)(=O)N4CCCC4)ccc32)cc1 ?
RanGTP-Imp inh: -2; HDAC3 inhib: 2; LANA-H2A inh: 2; CaV13 ICDI inh: -2

How did CCOC(=O)N(C)c1c(CC)nc2c(OCc3cc(Cl)cc(Cl)c3)cccn12 do in these assays?
CaV13 ICDI inh: -7

How did CCCCCN1C=CC=C/C1=C\C=C(C#N)C#N do in these assays?
RanGTP-Imp inh: -1; HDAC3 inhib: -2; LANA-H2A inh: 0; Runt-SMMHC FRET: -42; CaV13 ICDI inh: -6; Runt-CBFb FRET: -14

Results for CCC(C)(C)n1nnnc1C(c1ccc(C)cc1)N1CCN(C(=O)c2ccco2)CC1 (stereo not given) ?
RanGTP-Imp inh: 4; HDAC3 inhib: 1; LANA-H2A inh: -2; Runt-SMMHC FRET: 2; CaV13 ICDI inh: -4; Runt-CBFb FRET: -4

How did Cc1cc(C)nc(Sc2nc(Cl)nc(N(c3ccccc3)c3ccccc3)n2)n1 do in these assays?
RanGTP-Imp inh: 0; HDAC3 inhib: 7; LANA-H2A inh: 2; Runt-SMMHC FRET: 53; Runt-CBFb FRET: 59*; RUNX1 CBFb TR: 18

What do the screens show for `CCCC1(C(=O)O)NC(c2ccccc2O)C2C(=O)N(Cc3ccccc3)C(=O)C21` (stereo not given)?
RanGTP-Imp inh: inconclusive; HDAC3 inhib: -4; LANA-H2A inh: -1; Runt-SMMHC FRET: 0; CaV13 ICDI inh: -8; Runt-CBFb FRET: 2

Results for Cc1ccc2[nH]c(=O)c(CN(CCc3ccccc3)Cc3nnnn3CC3CCCO3)cc2c1 (stereo not given) ?
RanGTP-Imp inh: -4; HDAC3 inhib: 1; LANA-H2A inh: -1; Runt-SMMHC FRET: -16; CaV13 ICDI inh: -9; Runt-CBFb FRET: 4

What do the screens show for `O=C1Nc2ccccc2S/C1=C/NCc1ccccc1Cl`?
RanGTP-Imp inh: 0; HDAC3 inhib: -1; LANA-H2A inh: 5; Runt-SMMHC FRET: 26; CaV13 ICDI inh: -2; Runt-CBFb FRET: 59*; RUNX1 CBFb TR: 14

Results for Cc1ccc2c(c1)sc(C)[n+]2CCCS(=O)(=O)[O-] ?
RanGTP-Imp inh: 1; HDAC3 inhib: -3; LANA-H2A inh: -5; Runt-SMMHC FRET: 50; CaV13 ICDI inh: -1; Runt-CBFb FRET: 58*; RUNX1 CBFb TR: 29

Results for COc1ccc(NC(=O)C2CC(=O)N/C(=N/NC(=O)c3ccc(Cl)cc3)S2)cc1 (stereo not given) ?
RanGTP-Imp inh: -3; LANA-H2A inh: 1; Runt-SMMHC FRET: 0; CaV13 ICDI inh: -10; Runt-CBFb FRET: 0

How did O=C(CC1Sc2ccccc2NC1=O)OCc1cc(=O)oc2cc(O)ccc12 (stereo not given) do in these assays?
RanGTP-Imp inh: inconclusive; HDAC3 inhib: -12; LANA-H2A inh: 2; CaV13 ICDI inh: -5; Runt-CBFb FRET: 62*; RUNX1 CBFb TR: 49*

Results for Cc1[nH]c2ccccc2c1SCC(=O)O ?
RanGTP-Imp inh: -4; HDAC3 inhib: 2; LANA-H2A inh: 6; Runt-SMMHC FRET: -9; Runt-CBFb FRET: 70*; RUNX1 CBFb TR: -28

How did COc1cccc(NS(=O)(=O)c2cc3c(cc2C)N(C)CCO3)c1 do in these assays?
RanGTP-Imp inh: -1; HDAC3 inhib: -5; LANA-H2A inh: 3; CaV13 ICDI inh: -5

How did Cc1[nH]c2ccccc2c1C1=NNC(=Nc2ccc(F)cc2)SC1 do in these assays?
HDAC3 inhib: -1; LANA-H2A inh: -8; Runt-SMMHC FRET: 47; CaV13 ICDI inh: -19; Runt-CBFb FRET: 53*; RUNX1 CBFb TR: -2

Results for COc1ccc(C2=CC(=O)C=CC2=O)cc1 ?
RanGTP-Imp inh: 0; LANA-H2A inh: -10; Runt-SMMHC FRET: 86*; Runt-CBFb FRET: 68*; RUNX1 CBFb TR: 35
